System: PDE4
Assay: In vitro PDE4-inhibitory assay
Assay type: biochemical
Settings: ratio of IC50 values
Summary of the method: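 Fluorescence-polarization kit. Test compound diluted in assay buffer containing 10 % DMSO (dilution solvent, not final), then added to reactions with PDE4 and 200 nM FAM-cAMP for 1 h at room temperature. Binding agent (1:99 in diluent) added for 30 min at RT with slow shaking; FP read at ex 485/em 528 nm. Triplicate per concentration; % activity = (FP−FPb)/(FPt−FPb)×100. IC50 from dose-response fit; ratios taken between IC50s.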

SMILES: C[C@@H]1O[C@@H](O[C@H]2C(=O)c3c(O)cc(O)cc3O[C@@H]2c2ccc(O)c(O)c2)[C@H](O)[C@H](O)[C@H]1O [Astilbin]
- fold higher PDE4 inhibitory effect than isoastilbin (versus isoastilbin): 8.9 fold
- fold higher PDE4 inhibitory effect than neoastilbin (versus neoastilbin): 2.9 fold

Reference: article PMC9532784 (Food Chemistry: X, 2022)
